Measurements: ChEMBL document CHEMBL2385006, “Fluorogenic sialic acid glycosides for quantification of sialidase activity upon unnatural substrates” (Bioorg Med Chem Lett, 2013)
Active and inactive are the calls of the source. No cut-off for these calls is given here.

How the values were obtained:
HL-60 [1] = experiment: Activity at sialidase in human HL60 cell lysate assessed as 4-methylumbelliferyl released at 125 uM for 2 hrs followed by washout by fluorescence assay; type: cell-based
Outline: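 To test uptake, HL60 cells were incubated 2 h with the 4MU sialoside, then washed thoroughly to remove free 4MU and substrate. The cells were resuspended in cell lysis buffer, and the fluorescence of the lysate was read against empty wells without cells or compound.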

Clostridium perfringens [2] = experiment: Activity at Clostridium perfringens sialidase assessed as 4-methylumbelliferyl released at 125 uM for 1 hr by fluorescence assay
Outline: (§1)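 Purified recombinant C. perfringens sialidase (0.05 mU) in acetate buffer pH 4.5 incubated 1 h at 37°C with 0.125 mM 4MU glycoside; parallel reactions with 0.1 mM DANA. Reaction brought to pH 10.7 with glycine buffer; fluorescence read at ex 365/em 450 nm. Relative values compare fluorescence with that of the natural Neu5Ac substrate. At least biological triplicate; standard deviations.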

HL-60 [3] = experiment: Activity at sialidase in human HL60 cells assessed as increase in 4-methylumbelliferyl release at 125 uM after 2 hrs by fluorescence assay; type: cell-based
Outline: (§2)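 Whole HL60 cells suspended in acetate buffer (pH 4.5) were incubated with 0.125 mM 4-methylumbelliferyl sialoside for 2 h at 37 °C. The reaction was stopped by raising the pH to 10.7 with glycine buffer, and released 4MU was read at once (ex 365 nm, em 450 nm). Values are means with standard deviations from at least biological triplicate.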

HL-60 [4] = experiment: Activity at sialidase in human HL60 cells assessed as increase in 4-methylumbelliferyl release at 125 uM after 2 hrs by fluorescence assay in presence of DANA; type: cell-based
Outline: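 Same whole-cell set-up: HL60 cells in acetate buffer pH 4.5 with 0.125 mM 4MU glycoside, 2 h, 37 °C, together with 0.1 mM of the non-specific sialidase inhibitor DANA. The mixture was adjusted to pH 10.7 with glycine buffer before fluorescence reading (ex 365/em 450 nm). At least biological triplicate; standard deviations shown.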

Clostridium perfringens [5] = experiment: Activity at Clostridium perfringens sialidase assessed as 4-methylumbelliferyl released at 125 uM for 1 hr by fluorescence assay relative to 4-Methylcoumarin-7-yl 5-acetamido-3,5-dideoxy-alpha-D-glycero-D-galacto-2-nonulopyranosidonic acid; outline: as §1
HL-60 [6] = experiment: Activity at sialidase in human HL60 cells assessed as increase in 4-methylumbelliferyl release at 125 uM after 2 hrs by fluorescence assay relative to 4-Methylcoumarin-7-yl 5-acetamido-3,5-dideoxy-alpha-D-glycero-D-galacto-2-nonulopyranosidonic acid; type: cell-based
Outline: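 Whole HL60 cells suspended in acetate buffer pH 4.5, treated 2 h at 37°C with 0.125 mM 4MU glycoside; parallel wells with 0.1 mM DANA. Stopped with glycine buffer pH 10.7, fluorescence read immediately (ex 365/em 450 nm). Fluorescence increase over background compared with the natural Neu5Ac substrate. At least biological triplicate; standard deviations.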

HL-60 [7] = experiment: Activity at sialidase in human HL60 cells assessed as decrease in 4-methylumbelliferyl release at 125 uM after 2 hrs by fluorescence assay; type: cell-based; outline: as §2
HL-60 [8] = experiment: Activity at sialidase in human HL60 cells assessed as decrease in 4-methylumbelliferyl release at 125 uM after 2 hrs by fluorescence assay relative to 4-Methylcoumarin-7-yl 5-acetamido-3,5-dideoxy-alpha-D-glycero-D-galacto-2-nonulopyranosidonic acid; type: cell-based; design: scale not given: the % may be the effect or the level left
Outline: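 Intact HL60 cells in pH 4.5 acetate buffer were exposed to 0.125 mM glycoside for 2 h at 37 °C. Glycine buffer (pH 10.7) was then added, and fluorescence was measured (ex 365, em 450 nm). The increase over background was expressed relative to the natural N-acetyl 4MU sialoside run the same way. At least biological triplicate, with standard deviations.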

Compound	Activity (HL-60 [1])	Activity (Clostridium perfringens [2])	Activity (HL-60 [3])	Activity (HL-60 [4])	Activity (Clostridium perfringens [5])	Activity (HL-60 [6])	Activity (HL-60 [7])	Activity (HL-60 [8])
CC(=O)N[C@H]1[C@H]([C@H](O)[C@H](O)CO)O[C@@](Oc2ccc3c(C)cc(=O)oc3c2)(C(=O)O)C[C@@H]1O	inactive	Active	Active	inactive	–	–	–	–
CC(F)(F)F.Cc1cc(=O)oc2cc(O[C@]3(C(=O)O)C[C@H](O)[C@@H](NC(=O)CO)[C@H]([C@H](O)[C@H](O)CO)O3)ccc12	–	–	–	inactive	6%	20%	–	–
Cc1cc(=O)oc2cc(O[C@]3(C(=O)O)C[C@H](O)[C@@H](NC(=O)CCC(F)(F)F)[C@H]([C@H](O)[C@H](O)CO)O3)ccc12	–	inactive	–	inactive	–	–	Active	–
Cc1cc(=O)oc2cc(O[C@]3(C(=O)O)C[C@H](O)[C@@H](NC(=O)CF)[C@H]([C@H](O)[C@H](O)CO)O3)ccc12	–	–	–	inactive	6%	50%	–	–
Cc1cc(=O)oc2cc(O[C@]3(C(=O)O)C[C@H](O)[C@@H](NC(=O)C(C)C)[C@H]([C@H](O)[C@H](O)CO)O3)ccc12	–	–	–	inactive	Active	–	–	60%
Cc1cc(=O)oc2cc(O[C@]3(C(=O)O)C[C@H](O)[C@@H](NC(=O)CC(F)(F)F)[C@H]([C@H](O)[C@H](O)CO)O3)ccc12	–	–	–	inactive	Active	–	Active	–
